CHO parental Ca: counter-screen: ATP calcium response change in parental CHO cells. parental CHO-K1, ATP-induced calcium, Fluo-8 fluorescence. inhibition, % at 5.6 µM. hit rate 0.63% among 330,000. AID 463079;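 active means inhibition above that plate's mean sample inhibition plus 3 SD, cut at about 26% in these data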;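 further: 0% = ATP-challenged DMSO wells and 100% = DMSO wells without ATP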
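Test system: untransfected parental CHO cell line. Compound: one dose, 5.6 µM nominal. Detection: intracellular calcium via Fluo-8 no-wash fluorescent dye. Measure: % inhibition. Benchmarks: ATP-challenged DMSO wells low, unchallenged DMSO wells high.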
GPR7 antag: blocks human GPR7 receptor signaling. P48145. GPR7-expressing cells, fluorescence antagonist assay. inhibition, % at 4.4 µM. hit rate 1.1% among 290,000. AID 1861; in the data active means inhibition above about 16%, passing the limit was not always enough;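 further: cells stimulated with the agonist NPW; 0% = agonist with vehicle and 100% = vehicle without agonist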
Target sequence (P48145 whole entry, looked up): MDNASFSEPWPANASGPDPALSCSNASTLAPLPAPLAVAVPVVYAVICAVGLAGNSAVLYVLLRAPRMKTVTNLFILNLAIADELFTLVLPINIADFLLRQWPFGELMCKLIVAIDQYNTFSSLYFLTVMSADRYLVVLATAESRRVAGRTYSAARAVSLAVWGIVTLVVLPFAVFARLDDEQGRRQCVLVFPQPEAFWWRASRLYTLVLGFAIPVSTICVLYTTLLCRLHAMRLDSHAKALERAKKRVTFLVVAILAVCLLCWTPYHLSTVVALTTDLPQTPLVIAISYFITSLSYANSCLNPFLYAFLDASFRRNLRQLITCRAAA
OX1R antag-1: blocks the human orexin 1 receptor; CHO/OX1R cells, Fluo-8 calcium fluorescence, orexin A; AID 434989; inhibition, % at 5 µM; hit rate 0.43% among 330,000; O43613;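 active means inhibition above its plate's threshold, mean inhibition of all tested compounds on the plate plus 3 SD, cut at about 37% in these data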;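 further: 0% = orexin A challenge wells and 100% = SB-334867-A antagonist wells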
GalR3 antagonist: blocks the human galanin receptor 3; inhibition, % at 3 µM; AID 651719; hit rate 0.44% among 360,000; HEK293 GalR3-CNG cAMP membrane potential fluorescence; galR3 body fused to GalR1 C-terminus;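 active means inhibition above the screen-wide average plus 3 SD, cut at about 13% in these data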;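 further: forskolin and galanin both at EC90 stimulate the cells; cAMP rise reported by CNG channel membrane potential dye signal; 0% = forskolin plus galanin with DMSO and 100% = forskolin alone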
Target sequence (O60755 1-299 limits assumed): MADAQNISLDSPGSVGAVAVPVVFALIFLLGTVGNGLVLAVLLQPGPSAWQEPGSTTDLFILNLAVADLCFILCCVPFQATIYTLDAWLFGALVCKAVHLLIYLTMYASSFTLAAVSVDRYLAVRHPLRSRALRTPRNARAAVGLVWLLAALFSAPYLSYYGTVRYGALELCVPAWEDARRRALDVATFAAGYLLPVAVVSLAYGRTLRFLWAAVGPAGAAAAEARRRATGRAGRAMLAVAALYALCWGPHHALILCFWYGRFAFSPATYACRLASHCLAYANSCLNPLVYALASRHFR
OX1R antag-2: blocks the human orexin 1 receptor; inhibition, % at 6.6 µM; hit rate 1.8% among 330,000; OX1R-expressing cells, FRET antagonist read-out; in the data active means inhibition mostly above about 38%, no sharp cut-off; inactive means mostly below about 40%;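 further: 0% = agonist challenge alone and 100% = reference antagonist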
An asterisk follows results filed as active; . = not tested or not shown. A selection: hits, their analogues and other compounds. The true share with any hit is near 3.1%.

SMILES	CHO parental Ca	GPR7 antag	OX1R antag-1	GalR3 antagonist	OX1R antag-2
Oc1c(Br)cc(/C=N/NC(=S)NCc2ccco2)cc1Br	-5.1	1.4	-1.7	-2.8	37.1*
COc1ccc(CCNC(=O)CN2C(=O)NC(c3ccccc3)(c3ccccc3)C2=O)cc1	-15.6	.	23.6	-5.6	36.4*
CC(C)c1ccc(CN2CC(C(=O)Nc3ccccc3)CC2=O)cc1 (centres undefined)	-6.4	17.4*	5.6	2.5	3.6
CN(C)CCNC(=O)Cn1ccc2cc(S(=O)(=O)N3CCCCCC3)ccc21	-13.1	1.5	-9.5	1.4	14.6
CCCCNc1c(-c2ccc(SC3CCCCC3)cc2)nc2ccccn12	79.7*	.	40.9	-8.5	30.6
Cc1ccc(NC(=O)c2ccc(S(=O)(=O)NCc3cccnc3)cc2)cc1C	-19.5	-10.1	-24.4	-2.6	10.5
CCCN1C(=O)/C(=C\C=C2/Sc3ccccc3N2CCO)SC1=S	-22.4	-2.9	9.7	-5.5	30.7
COCCCn1c(=N)c(C(=O)NCC2CCCO2)cc2c(=O)n3cccc(C)c3nc21 (centres undefined)	-8.3	-1.0	0.3	-2.6	64.2*
CCOc1ccc(S(=O)(=O)N(C(=O)c2ccco2)c2cc3sc(=O)oc3c3ccccc23)cc1	82.0*	-5.0	68.7*	7.4	6.3
CCc1cccc(NC(=O)CSCc2nc3sc(C)c(C)c3c(=O)[nH]2)c1	-19.4	.	-12.9	-4.1	8.3
CCN=C1NC(c2ccccc2C(F)(F)F)C(C(=O)OC)=C(C)N1C (centres undefined)	.	.	.	-6.5	.
COC(=O)C1=C(C)N(C)C(=NCc2ccccc2)NC1c1ccc(F)cc1 (centres undefined)	.	.	.	-6.9	.
Cc1cccc(OCCCCc2c(C)n[nH]c2C)c1C	43.5*	-13.1	11.9	-8.4	22.2
CCCCn1nnnc1C(c1cc2ccccc2o1)N1CCN(CC(=O)NC(C)C)CC1 (centres undefined)	.	.	.	4.5	.
CCc1nc2c(OCc3ccc(C#N)cc3)cccn2c1N(C)C(=O)c1cccs1	.	.	.	-6.9	.
Cc1cc(Br)cn2c(Cc3ccccc3C(F)(F)F)c(-c3cccc(Cl)c3)nc12	.	.	.	-5.9	.
COc1ccc(C(=O)NC2CC(C)(C)Cc3c2cnn3-c2ccccc2C)c(OC)c1OC (centres undefined)	-10.8	-4.3	-40.4	-0.2	19.7
Fc1ccc2[nH]c3c(N4CCN(C5CCCCC5)CC4)ncnc3c2c1	-22.5	8.5	-28.2	.	5.9
Cc1cc(/C=C2\SC(=S)N(C)C2=O)c(C)n1-c1ccccc1O	36.4*	.	51.5*	-5.1	34.0
N=c1c(C(=O)NCc2ccco2)cc2c(=O)n3ccccc3nc2n1CC1CCCO1 (centres undefined)	-12.9	-3.0	-23.3	-2.7	49.5*
Cc1nc2ccc(NC(=O)c3ccc(Cl)c(S(=O)(=O)N(C)c4ccccc4)c3)cc2s1	41.5*	0.9	27.5	-2.5	49.9
CC1CCN(C(=O)C2CCN(S(=O)(=O)c3cccc4nsnc34)CC2)CC1	-16.7	-16.7	-13.8	-4.5	28.4
COc1cccc(-c2cc(C(=O)Nc3ccc(OC)c(OC)c3)no2)c1	-17.3	-4.6	20.5	-5.5	84.3*
COc1cccc(CNC(=O)[C@H]2CCCN2C(=O)[C@H]2CCCN2C(=O)c2cccc(Cl)c2)c1	.	.	.	-6.5	.
O=C(OCCOc1ccccc1Cl)c1ccc(-n2cnnn2)cc1	4.7	17.2*	-5.0	-3.9	10.5
SMILES	CHO parental Ca	GPR7 antag	OX1R antag-1	GalR3 antagonist	OX1R antag-2
CCN(C[C@H]1N[C@@](Cc2ccccc2)(C(=O)OC)[C@H]2C(=O)N(Cc3ccccc3)C(=O)[C@@H]12)C(=O)Nc1ccc(C(F)(F)F)cc1	10.0	.	29.4	-3.0	36.9*
O=C(Nc1nc2ccccc2s1)C1CCCN1S(=O)(=O)c1ccc(Cl)cc1 (centres undefined)	-25.1	-12.1	0.4	-4.4	54.5*
Cc1cc(C)c(S(=O)(=O)c2ccc(Cl)cc2)c(Cl)n1	-14.4	-13.7	-0.1	-2.6	9.3
CCCCCc1ccc(C2=NNC(=O)CC2)cc1	1.6	-4.0	-3.2	-1.7	-1.3
CN(C(=O)COC(=O)CCCN1C(=O)c2cccc3cccc(c23)C1=O)C1CCS(=O)(=O)C1 (centres undefined)	-11.7	.	-22.7	-3.9	66.8*
O=C(CN1C(=O)c2cccc3cccc(c23)C1=O)N1CCCCCC1	-11.2	-1.6	5.6	-7.6	56.0*
C[C@H]1CN([C@@H](C)CO)C(=O)CCCn2cc(nn2)CO[C@@H]1CN(C)C(=O)c1ccccc1	.	.	.	-1.6	.
COc1cc(/C=C/c2ccc3cccc(OC)c3n2)c(OC(C)=O)c([N+](=O)[O-])c1	-9.7	15.9	-29.8	-4.1	59.0*
CC[C@@]1(O)C(=O)OCc2c1cc1n(c2=O)Cc2cc3c(CN(C)C)c(O)ccc3nc2-1	-4.0	.	-15.8	.	46.0*
C=CC[C@@H](Cc1ccc(F)cc1)C(=O)OC[C@@H]1CCCN1C(=O)[C@H](CC=C)CC(=O)N[C@H](CO)Cc1ccccc1	33.8	.	101.3*	-3.8	64.1*
COc1ccccc1NC(=O)c1nn(-c2ccccc2)ccc1=O	-8.6	6.0	6.2	-6.0	71.0*
C[C@@H]1OC(C2CCCCC2)N(C)[C@H]2C[C@H]3c4[nH]c5c(-c6ccccc6)cccc5c4CCN3C(=O)[C@@H]12 (some centres undefined)	.	.	.	-7.6	.
CCOC(=O)C1CCN(C(=O)c2c(C)oc3c2C(=O)c2ccccc2C3=O)CC1	-18.2	-13.5	-33.2	3.2	70.3*
CCCCCCC(=O)Oc1cccc(C2=CC(=O)CC(C)(C)C2=O)c1	.	.	.	-6.0	.
c1ccc2c(c1)CCN(c1nc3ccccc3n3cnnc13)C2	-15.3	-6.2	-17.4	1.0	52.7*
CN1CCN(S(=O)(=O)c2ccc(Br)c3nsnc23)CC1	-10.2	-5.0	-5.8	-1.2	64.9*
CCCCN(C(=O)c1ccc([N+](=O)[O-])s1)c1c(N)n(CCCC)c(=O)[nH]c1=O	-9.2	.	-20.9	-2.2	62.6*
O=C(c1ccc(S(=O)(=O)N2CCCCCC2)cc1)N1CCN(Cc2ccccc2)CC1	-19.3	.	-3.9	-6.4	1.8
O=C1/C(=C/c2ccc(N3CCCC3)cc2)NC(=S)N1C1CC1	57.7*	2.9	106.0*	2.1	17.0
CC(C)CN(C(=O)CCCOc1ccc(Cl)cc1Cl)c1c(N)n(Cc2ccccc2)c(=O)[nH]c1=O	-27.7	.	11.6	-5.7	38.6*
Cc1nc2c(Br)cc(Br)cc2cc1O	4.5	9.3	-13.6	0.7	54.6*
Oc1ccc(O)c(Cc2nc3ccccc3s2)c1	17.6	32.9*	-1.0	-1.5	11.3
CCOc1ccccc1NCc1cc(=O)oc2cc(C)ccc12	-28.4	11.2	-11.8	-12.2	46.5*
CC(C)CSc1nnc2c(n1)[nH]c1ccccc12	-4.1	0.0	-9.3	-0.8	9.8
Cc1ccc(F)c(N=Cc2c(O)c3ccccc3oc2=O)c1	-6.8	-15.1	-3.7	-5.3	51.1*
CC(=O)C1=C(C)N(Cc2ccc(F)cc2)C(=S)NC1c1ccccc1 (centres undefined)	.	.	.	-7.2	.
COc1ccc(-c2nc(Cc3ccc(Cl)cc3)no2)cc1OC	-32.9	-9.2	-39.3	-1.4	30.1
COc1cccc(/C=C2/SC(=S)N(CC(=O)NNC(=O)c3ccccc3O)C2=O)c1	-10.8	-4.3	-3.1	-10.3	48.2*
O=C(NCCCn1ccnc1)c1nc(Cn2cc(Br)cn2)no1	3.5	-24.6	-5.2	-8.7	11.3

Screening data (PubChem)
